Screens: PubChem BioAssay, several laboratories
beta cell repl = inducers of MIN6 beta-cell proliferation, primary screen, ATP luminescence, uHTS; MIN6 cells proliferation, ATPlite luminescence, 48 h; cells starved in 0.2% serum; 100% = growth in 10% serum; proliferation, % at 10 µM; hit rate 0.29% among 330,000;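 active means compounds whose signal lies at least 3.5 SD above the mean of all wells on their plate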;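 further: 0% = DMSO-treated cells in low-serum medium and 100% = 10% serum control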
MC4R antagonist = MC4R antagonists of cAMP signaling, primary screen, cell-based, TR-FRET, antagonist arm of biased-ligand search; MC4R-expressing cells, MTII-stimulated cAMP, LANCE TR-FRET; inhibition, % at 6.5 µM; hit rate 0.48% among 360,000; AID 540295, 2011;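 active means inhibition above its plate's cutoff, the mean of tested wells on that plate plus 3 SD, cut at about 29% in these data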;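 further: 0% = Melanotan II alone and 100% = Melanotan II plus saturating MCL0020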
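Test system: U2OS cells stably expressing human melanocortin 4 receptor (MC4R); also added: Melanotan II challenge; compound: 6.5 µM single dose; timing: 30-min compound preincubation, 1-h Melanotan II challenge, 1-h detection, room temperature; signal: Eu-cAMP/anti-cAMP TR-FRET, emission 671 nm; repeats: one well per compound, no replicates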
HTR2A ag = mouse Htr2a agonists via beta-arrestin recruitment, primary screen, cell-based, luminescence; 5-hydroxytryptamine receptor 2A (Mus musculus), P35363; CHO-K1 mHTR2A beta-arrestin complementation; percent of 30 µM serotonin response; activation, % at 7.6 µM; hit rate 0.66% among 360,000; AID 624169, 2012;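 active means activation above a run cutoff, the mean activation of all tested compounds plus 3 SD, cut at about 14% in these data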;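 further: 0% = plate median of compound wells and 100% = 30 µM serotonin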
TMEM16A inh = TMEM16A chloride channel inhibitors, primary screen, cell-based, HTS; AID 588511, 2011; HEK293 TMEM16A/YFP iodide influx fluorescence, ionomycin; normalized B-score (activity score, 25-100; higher = stronger inhibition) at 10 µM; Anoctamin-1 (Mus musculus), Q8BHY3; hit rate 1.2% among 310,000;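 active means ratio plate-corrected score three or more library SD toward inhibition, starting fluorescence score within five deviations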;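 further: score derived from kinetic fluorescence span divided by baseline fluorescence per well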
Target sequence (Q8BHY3 whole entry, looked up): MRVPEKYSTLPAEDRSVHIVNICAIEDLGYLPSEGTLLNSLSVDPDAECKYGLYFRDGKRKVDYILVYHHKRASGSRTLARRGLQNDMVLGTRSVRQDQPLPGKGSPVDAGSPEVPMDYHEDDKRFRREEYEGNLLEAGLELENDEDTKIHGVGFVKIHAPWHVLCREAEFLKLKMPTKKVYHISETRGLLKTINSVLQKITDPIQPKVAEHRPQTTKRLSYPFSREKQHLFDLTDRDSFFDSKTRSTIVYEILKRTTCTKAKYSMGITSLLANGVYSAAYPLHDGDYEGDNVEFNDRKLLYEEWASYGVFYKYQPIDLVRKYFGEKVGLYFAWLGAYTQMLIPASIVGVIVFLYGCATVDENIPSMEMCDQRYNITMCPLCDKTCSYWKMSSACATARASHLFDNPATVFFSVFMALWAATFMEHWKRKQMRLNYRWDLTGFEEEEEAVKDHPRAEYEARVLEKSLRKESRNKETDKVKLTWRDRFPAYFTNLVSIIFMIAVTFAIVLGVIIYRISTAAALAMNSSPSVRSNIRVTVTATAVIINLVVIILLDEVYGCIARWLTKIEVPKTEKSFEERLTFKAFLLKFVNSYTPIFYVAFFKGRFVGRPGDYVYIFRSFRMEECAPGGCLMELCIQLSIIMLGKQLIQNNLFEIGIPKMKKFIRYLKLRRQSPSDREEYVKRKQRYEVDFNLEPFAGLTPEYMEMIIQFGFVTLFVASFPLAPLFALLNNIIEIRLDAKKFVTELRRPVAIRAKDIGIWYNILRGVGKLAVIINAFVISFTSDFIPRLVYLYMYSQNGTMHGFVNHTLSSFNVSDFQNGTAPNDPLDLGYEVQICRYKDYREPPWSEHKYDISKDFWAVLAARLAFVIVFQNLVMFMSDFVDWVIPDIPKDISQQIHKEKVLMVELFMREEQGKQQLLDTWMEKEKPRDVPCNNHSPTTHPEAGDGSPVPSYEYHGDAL
ANO1 activ = TMEM16A chloride channel activators or potentiators, primary screen, cell-based, HTS | hit rate 0.3% among 340,000 | HEK293 TMEM16A/YFP-H148Q/I152L, iodide quench fluorescence; active compounds read low | B-score at 10 µM | AID 623877, 2012 | Anoctamin-1 (Mus musculus), Q8BHY3;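 active means fluorescence-ratio B-score plate-corrected deviation score at least 3 library SD below zero, with starting fluorescence score within 5 deviations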;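 further: channel opened by trigger with iodide after compound preincubation; score built on the fluorescence ratio of max minus min over baseline; more negative score means more quench and so TMEM16A activation or potentiation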
MC4R barr agon = MC4R agonists recruiting beta-arrestin, primary screen, cell-based, luminescence, agonist arm of biased-ligand search; Melanocortin receptor 4 (Homo sapiens), P32245; U2OS MC4R beta-arrestin complementation; percent of melanotan II response, DMSO zero; activation, % at 8.9 µM; hit rate 0.98% among 360,000; AID 540308, 2011;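 active means activation above a per-plate cutoff, the mean activation of sample wells on that plate plus 3 SD, cut at about 8% in these data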
MC4R barr ag = MC4R beta-arrestin agonists, retest, confirmation, cell-based, luminescence, U2OS. activation, % at 8.9 µM. shares compounds with MC4R barr agon. U2OS MC4R beta-arrestin recruitment; scaled DMSO 0%, Melanotan II 100%. hit rate 31% among 2,400;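 active means mean activation across replicates above the hit cutoff set in the earlier primary screen, cut at about 8% in these data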
MOR-DOR barr ag = agonists of MOR-DOR heterodimerization, counter-screen for MC4R biased agonist project, cell-based, luminescence. activation, % at 9.2 µM. hit rate 5.8% among 2,400. AID 602194, 2012. U2OS PathHunter beta-arrestin, beta-gal luminescence; percent of deltorphin B response, DMSO zero. shares compounds with MC4R barr agon;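 active means mean activation across replicates exceeds the hit threshold derived in the earlier primary screen, cut at about 18% in these data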;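 further: 100% = deltorphin B at 0.9 µM final and 0% = DMSO alone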
The depositor's hits bear a star; i = inactive; . = not tested or not shown. This is a sample that favours compounds with a hit; in the whole collection about 3.4% have one here.

SMILES | beta cell repl | MC4R antagonist | HTR2A ag | TMEM16A inh | ANO1 activ | MC4R barr agon | MC4R barr ag | MOR-DOR barr ag
COc1ccc(Nc2nc3cc(-c4sccc4C)sc3c(=O)n2C)cc1OC | . | 4.3 | 1.3 | . | . | -2.5 | . | .
O=c1[nH]c(=O)n(C2OC(CO)C(O)C2O)cc1N1CCOCC1 (centres undefined) | . | 7.3 | 8.7 | . | i | -2.5 | . | .
CCC1CN(C(=O)Nc2ccc(C)cc2)c2cc(C)ccc2O1 (centres undefined) | -4.4 | 23.1 | -1.8 | i | i | 10.6* | -2.2 | 4.3
CCc1ccc(/C=C2/C(=O)N(c3ccccc3)C(=S)N2CC(=O)OC)s1 | 0.0 | 4.4 | 2.2 | i | i | 10.3* | 7.3 | 5.9
COc1ccccc1-c1cc(C(=O)Nc2cc(C)n(Cc3ccc(Cl)cc3)n2)no1 | -4.5 | 5.3 | 4.2 | i | i | 20.8* | 15.2* | 8.2
O=C(Cn1cc(C(F)(F)F)ccc1=O)N/N=C/c1ccc(Cl)c(Cl)c1 | 0.0 | 18.8 | -1.1 | i | i | 13.3* | -1.0 | 9.2
CCCCCCCCCCCC1N=C(N)NC(CCCO)=C1C(=O)OC (centres undefined) | . | 6.6 | 1.1 | . | i | 12.5* | 25.6* | 5.3
COc1ccc(C2/C=C\CN(C(=O)C3CCCCC3)CC(=O)N2Cc2ccc(F)cc2)cc1 (centres undefined) | -2.4 | 3.5 | 2.8 | i | i | -0.3 | . | .
CN(CC(=O)NNC(=O)Cc1ccccc1F)S(=O)(=O)c1ccc(Cl)cc1 | -4.1 | 0.7 | -1.1 | i | i | 1.8 | . | .
C#CCn1c(=NC(=O)c2ccc(Cl)s2)sc2cccc(OC)c21 | -5.1 | 8.8 | -2.8 | i | i | 15.0* | 6.4 | 2.0
NC(Cc1ccc(Cl)cc1)c1csc(NC(=O)NCCc2ccccc2)n1 (centres undefined) | . | 1.1 | -1.8 | . | . | 13.4* | 26.8* | 21.1*
Cc1cccc2cc(COC(=O)c3cccs3)c(=O)[nH]c12 | 3.1 | 9.0 | -1.4 | i | i | 22.6* | 1.4 | 4.2
O=C(Nc1ccccc1OCc1ccccc1)c1ccccc1Br | -3.8 | 3.4 | -7.3 | i | i | 0.5 | . | .
COc1ccc(-c2nnc(SCC(=O)Nc3cccc(Cl)c3)o2)cc1 | -3.6 | -4.9 | 0.5 | i | i | 15.5* | 3.4 | 8.8
COc1cc(C(=O)OCC(=O)NCCCc2ccccc2)ccc1OCC(C)C | 2.0 | 4.7 | -1.7 | i | i | -3.7 | . | .
O=[N+]([O-])c1cc(-c2nc(-c3ccncc3)no2)cc([N+](=O)[O-])c1 | 0.0 | 12.8 | 3.1 | i | i | -1.6 | . | .
Cc1cc(C)n(CC(=O)NNC(=O)c2cccc(C(F)(F)F)c2)n1 | 2.5 | -0.5 | 9.5 | i | i | -3.1 | . | .
COc1ccc(-c2cc(NC(C)=O)c3ncc(-c4cccc(C(F)(F)F)c4)n3c2)c(OC)c1 | . | 1.3 | 0.8 | . | . | 25.9* | 25.5* | 3.3
CCn1cc(Cl)c(C(=O)N2N=C(c3ccc4ccccc4c3)CC2c2ccccc2O)n1 (centres undefined) | 0.0 | 17.1 | 5.0 | i | i | 20.3* | 4.3 | 9.7
Oc1oc(-c2ccccc2Br)nc1C=Nc1ccc(Br)cn1 | -2.5 | 1.9 | -0.2 | i | i | 21.0* | 10.2* | 2.7
CCOC(=O)c1ccccc1Nc1cn(C(C)=O)c2ccccc12 | -2.4 | -21.0 | 1.2 | i | i | 1.6 | . | .
CSc1ccccc1OCc1cc(C(=O)N2CCc3c(Cl)cccc3C2)no1 | -6.5 | -5.2 | 2.5 | i | i | 2.3 | . | .
CC(/C=C/C=C/c1ccccc1)=N/NC(=O)CNc1ccccc1C | 0.0 | -13.9 | 3.2 | i | i | 13.7* | 29.1* | 9.7
COC(=O)c1c(NC(=O)Nc2ccc(Cl)cc2)sc(C)c1C | 0.2 | 0.0 | 2.7 | i | i | 10.2* | 2.1 | 9.3
CCCS(=O)(=O)NC(=O)C1(C)CCCN(C(=O)C(C)(C)Oc2ccc(Cl)cc2)C1 (centres undefined) | . | 2.8 | -0.6 | . | . | -1.2 | . | .
SMILES | beta cell repl | MC4R antagonist | HTR2A ag | TMEM16A inh | ANO1 activ | MC4R barr agon | MC4R barr ag | MOR-DOR barr ag
Clc1ccccc1-c1cnc2sc(NCc3ccc4c(c3)OCO4)nn12 | . | -4.7 | -2.2 | . | . | 21.9* | 13.1* | 9.4
CCc1nc(NCc2ccco2)c2oc3ccccc3c2n1 | -1.9 | 0.5 | -3.9 | i | i | -2.1 | . | .
CCCCCCCNC(=O)C1(CC2CC(c3ccc(Cl)cc3)=NO2)CCNCC1 (centres undefined) | -8.2 | 8.1 | -8.0 | i | i | 9.7* | 24.4* | 14.9
CON(C)C(=O)C[C@@H]1C[C@H](OC(=O)c2ccc([N+](=O)[O-])cc2)CN1C(=O)OC(C)(C)C | 3.2 | 2.5 | 1.5 | . | i | -2.5 | . | .
Cc1cc(C)cc(NC(=O)CSc2nnc(-c3cc(C)[nH]n3)n2N)c1 | -2.0 | 13.5 | 4.3 | i | i | -3.3 | . | .
COc1ccc(C(=O)Nc2cc(OC)c(NC(=O)Nc3ccccc3)cc2OC)cc1 | . | 10.9 | 0.5 | . | . | -1.3 | . | .
CC1C(=O)N(Cc2cn(Cc3ccco3)nn2)CCS(=O)(=O)N1Cc1ccc(-c2ccc(Cl)c(Cl)c2)cc1 (centres undefined) | . | 6.0 | 11.4 | . | . | 1.2 | . | .
COc1ccc(/C(O)=C/C(=O)C(=O)NNC(=O)c2ccccc2)cc1 | -4.5 | 0.4 | 1.4 | i | i | -0.7 | . | .
O=C(c1ccccc1)N1CCN(Cc2ccc3c(c2)OCO3)CC1 | -4.8 | -0.1 | -7.8 | i | . | -1.4 | . | .
COC(=O)c1cc(OC)c(OC)cc1NC(=O)Nc1ccc(OC)cc1 | -2.8 | 8.8 | -1.8 | i | i | 14.2* | -0.7 | 2.3
CCOC(=O)/C(=N\Nc1ccccc1Cl)N1CCN(C)CC1 | 0.0 | -4.3 | -3.9 | i | i | -2.2 | . | .
